A word on the Ki: it is a measure of affinity in units of concentration, obtained from inhibition or displacement.

This is an account of results in article PMC3604185 (Biochemical pharmacology, 2013).

In assay [1] the target is T1, hA3AR (Homo sapiens, UniProt P0DMS8).
T1 sequence (P0DMS8 1-318): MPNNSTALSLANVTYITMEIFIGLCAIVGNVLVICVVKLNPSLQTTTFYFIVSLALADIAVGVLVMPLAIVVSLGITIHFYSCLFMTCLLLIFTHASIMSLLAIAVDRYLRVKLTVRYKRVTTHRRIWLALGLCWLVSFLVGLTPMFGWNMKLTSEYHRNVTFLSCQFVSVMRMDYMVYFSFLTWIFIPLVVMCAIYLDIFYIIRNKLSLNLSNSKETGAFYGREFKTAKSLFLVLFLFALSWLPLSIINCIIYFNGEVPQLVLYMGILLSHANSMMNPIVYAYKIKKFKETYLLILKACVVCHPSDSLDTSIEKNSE
Description: FCM of MRS5704 in AR-expressing HEK293 cells. Type of assay: binding.

Assay [2] concerns the target T2, mA3AR (Mus musculus, UniProt Q61618).
T2 sequence (Q61618 1-319): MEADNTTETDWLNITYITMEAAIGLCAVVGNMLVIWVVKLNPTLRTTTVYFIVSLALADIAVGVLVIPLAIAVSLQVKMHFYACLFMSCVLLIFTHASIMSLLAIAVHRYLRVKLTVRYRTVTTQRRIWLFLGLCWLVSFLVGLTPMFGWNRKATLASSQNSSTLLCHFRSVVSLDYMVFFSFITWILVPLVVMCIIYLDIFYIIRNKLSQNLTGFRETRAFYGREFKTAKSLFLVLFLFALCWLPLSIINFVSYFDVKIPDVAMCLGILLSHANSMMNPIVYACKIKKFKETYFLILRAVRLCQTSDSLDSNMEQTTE
Kind of assay: FCM binding. The method in brief: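 HEK293 cells stably expressing mouse A3AR, grown in DMEM with 10% FBS and 0.6 mg/ml G418. Cells were incubated with fluorescent agonist (5–1,000 nM) at 37 °C for varied times. […] Cells were washed in ice-cold PBS and detached with 0.2% EDTA. MFI was read in FL-4 (635 nm laser) and fitted by non-linear least squares.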

The target of assay [3] is T1, hA3AR. Kind of assay: FCM competitive binding in hA3AR-CHO whole cells with MRS5218. The conditions noted are these: read-out: FCM binding at hA3AR, Ki, MRS5218 30 nM tracer, 60 min at 37 °C, 0.4 M sucrose.
In assay [4] the target is T2, mA3AR. Type of assay: binding. The conditions noted are these: read-out: Ki, A3AR (mouse), n = 3-4. The method in brief: (§1)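 Membranes from HEK293 cells stably expressing the mouse receptor were used in a competition assay following the human-receptor protocol. Test compound at increasing concentrations was incubated with radioligand and membranes in 50 mM Tris-HCl, pH 7.5, with 10 mM MgCl2, at 25 °C for 60 min. Bound and free were separated by GF/B filtration with ice-cold Tris washes. […] Ki was calculated from IC50 by nonlinear fitting.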

The target in the next assay is hA2AAR (Homo sapiens, UniProt P29274). The conditions noted are these: read-out: Ki, A2AAR, ref [21],[22]; cited from earlier work.
The target of the next assay is T3, hA1AR (Homo sapiens, UniProt P30542).
T3 sequence (P30542 1-326): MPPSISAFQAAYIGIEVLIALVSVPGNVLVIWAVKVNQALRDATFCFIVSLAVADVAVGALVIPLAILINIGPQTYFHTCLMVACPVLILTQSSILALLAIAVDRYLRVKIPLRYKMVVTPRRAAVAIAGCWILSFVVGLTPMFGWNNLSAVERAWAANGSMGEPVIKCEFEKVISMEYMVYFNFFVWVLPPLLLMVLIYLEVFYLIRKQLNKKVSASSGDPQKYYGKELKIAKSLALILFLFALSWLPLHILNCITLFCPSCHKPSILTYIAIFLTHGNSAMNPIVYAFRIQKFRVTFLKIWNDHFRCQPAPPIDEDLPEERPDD
The conditions noted are these: inhibition of radioligand binding at 10 µM, ref [19],[21],[22]; cited from earlier work.

The target of assay [5] is T4, mA2AAR (Mus musculus, UniProt Q60613). Description: FCM binding in HEK293 cells expressing mA2AAR. The following applies: 1 µM, 2 h. In short, it runs like this: (§2)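 Stable HEK293 lines expressing the mouse receptor were grown in DMEM with 10% FBS, 2 mM L-glutamine, penicillin/streptomycin and 0.6 mg/ml G418, then plated for 24 h at 37 °C, 5% CO2. At about 80% confluency, the fluorescent agonist (range 5–1000 nM) was added in fresh medium at 37 °C. Cells were then washed in ice-cold PBS, detached with 0.2% EDTA, spun twice at 400 × g and resuspended in PBS. MFI was read by flow cytometry (635 nm laser, FL-4, log mode).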

For assay [6], the target named is T5, mA1AR (Mus musculus, UniProt Q60612).
T5 sequence (Q60612 1-326): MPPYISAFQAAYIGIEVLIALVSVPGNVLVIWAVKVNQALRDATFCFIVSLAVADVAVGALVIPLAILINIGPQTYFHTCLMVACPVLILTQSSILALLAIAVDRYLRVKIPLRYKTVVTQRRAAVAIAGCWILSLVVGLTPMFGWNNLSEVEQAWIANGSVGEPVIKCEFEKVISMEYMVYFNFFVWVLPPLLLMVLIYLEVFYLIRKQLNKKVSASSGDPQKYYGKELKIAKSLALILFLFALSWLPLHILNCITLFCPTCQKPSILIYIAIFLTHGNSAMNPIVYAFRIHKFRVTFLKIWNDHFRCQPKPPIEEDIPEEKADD
Description: FCM binding in HEK293 cells expressing mA1AR. The conditions noted are these: 1 µM, 2 h. In short, it runs like this:
as §2

Assay [7] concerns the target T5, mA1AR. Type of assay: binding. The conditions noted are these: read-out: Ki, A1AR (mouse), n = 3-4. In short, it runs like this: as §1
The target of assay [8] is T4, mA2AAR. Type of assay: binding. The following applies: read-out: Ki, A2AAR (mouse), n = 3-4. In short, it runs like this: as §1
In the next assay the target is T6, mA2BAR (Mus musculus, UniProt Q60614).
T6 sequence (Q60614 1-332): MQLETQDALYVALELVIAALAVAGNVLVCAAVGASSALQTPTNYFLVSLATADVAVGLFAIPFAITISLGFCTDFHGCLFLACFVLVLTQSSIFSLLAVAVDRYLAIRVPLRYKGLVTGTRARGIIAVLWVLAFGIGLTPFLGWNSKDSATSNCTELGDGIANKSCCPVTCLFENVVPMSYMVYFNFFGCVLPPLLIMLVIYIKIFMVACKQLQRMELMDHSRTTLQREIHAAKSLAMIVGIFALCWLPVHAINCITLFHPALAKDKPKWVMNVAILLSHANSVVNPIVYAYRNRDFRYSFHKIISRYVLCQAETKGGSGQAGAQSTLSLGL
Description: FCM binding in HEK293 cells expressing mA2BAR. The following applies: 1 µM, 2 h. The method in brief: as §2

“And” between values parts separate entries of the source, which are not always exact repeats. Identical values can stand only once.

T4 sequence (Q60613 whole entry): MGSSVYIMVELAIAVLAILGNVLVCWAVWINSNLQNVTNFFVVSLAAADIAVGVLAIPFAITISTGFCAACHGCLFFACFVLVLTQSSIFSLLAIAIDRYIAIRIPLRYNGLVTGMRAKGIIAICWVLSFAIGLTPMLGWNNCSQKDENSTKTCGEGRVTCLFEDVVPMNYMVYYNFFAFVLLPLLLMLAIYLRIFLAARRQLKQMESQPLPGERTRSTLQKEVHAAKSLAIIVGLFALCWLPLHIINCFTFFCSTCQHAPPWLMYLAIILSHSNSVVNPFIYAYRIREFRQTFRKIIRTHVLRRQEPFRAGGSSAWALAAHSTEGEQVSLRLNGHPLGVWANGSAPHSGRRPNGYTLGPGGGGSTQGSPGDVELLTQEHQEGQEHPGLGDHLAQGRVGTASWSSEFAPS
Chain of hA2AAR (P29274 whole entry): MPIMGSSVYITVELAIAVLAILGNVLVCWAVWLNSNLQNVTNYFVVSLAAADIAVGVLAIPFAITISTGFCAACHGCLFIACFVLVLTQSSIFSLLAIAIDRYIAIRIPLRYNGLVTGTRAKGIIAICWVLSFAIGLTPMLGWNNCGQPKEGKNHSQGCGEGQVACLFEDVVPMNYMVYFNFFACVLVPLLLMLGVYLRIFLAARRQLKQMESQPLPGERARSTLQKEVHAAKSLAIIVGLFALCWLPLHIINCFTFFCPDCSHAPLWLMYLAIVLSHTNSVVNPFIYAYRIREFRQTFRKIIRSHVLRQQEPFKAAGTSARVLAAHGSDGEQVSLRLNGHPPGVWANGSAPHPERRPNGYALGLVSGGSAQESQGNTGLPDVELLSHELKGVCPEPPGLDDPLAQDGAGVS

Consider `CNC(=O)[C@@]12C[C@@H]1[C@@H](n1cnc3c(NCc4cccc(Cl)c4)nc(C#Cc4ccc5ccc6cccc7ccc4c5c67)nc31)[C@H](O)[C@@H]2O` [Compound 2, (1S,2R,3S,4R,5S)-4-(6-(3-chlorobenzylamino)-2-(pyren-1-ylethynyl)-9H-purin-9-yl)-2,3-dihydroxy-N-methylbicyclo[3.1.0]hexane-1-carboxamide], for which the “specific fluorescent binding by FCM, hA3AR” value on hA3AR [1] is listed as “failed to show specific fluorescent binding”. Besides, the “specific fluorescent binding by FCM, mA3AR” value at mA3AR [2] (AR-expressing HEK293 cells) is on record as “failed to show specific fluorescent binding”.
Consider `OC[C@H]1O[C@@H](n2cnc3c(NC4CCCC4)ncnc32)[C@H](O)[C@@H]1O` [CPA], for which, on hA3AR [3], the inhibition constant Ki came to 88.4 ± 13.6 nM.
Turning to “(1′S,2′R,3′S,4′S,5′S)-4′-[6-(3-chlorobenzylamino)-2-(N-cyanine(β-aminoethylaminocarbonyl)-1-butynyl)-9-yl]-2′,3′-dihydroxybicyclo[3.1.0]hexane-1′-carboxylic acid N-methylamide [Compound 1]”, the Ki at mA3AR [4] was 261 ± 29 nM; on hA2AAR, 4730 nM; on mA1AR [7] it was 143 nM; on mA2AAR [8], 717 ± 19 nM. Further, the “% inhibition, A1AR” value on hA1AR is reported as “h: 36%”. The “specific binding to mA2AAR-HEK293 cells” value on mA2AAR [5] was “not observed”. Moreover, the “specific binding to mA1AR-HEK293 cells” value at mA1AR [6] was “not observed”. For the same molecule, the “specific binding to mA2BAR-HEK293 cells” value on mA2BAR is “became detectable”. At mA3AR [2] (5 nM for 2 h, then NECA (100 µM)), this molecule returned a t1/2 of dissociation of 39.4 ± 4.2 min. For the same molecule, the t1/2 of association at mA3AR [2] (5 nM, listed as MRS5218) was 38 min and 37.8 ± 2.9 min. Also, the “specific labeling of mA3AR-HEK293 cells” value at mA3AR [2] (50-300 nM, 2 h, nonspecific with 100 µM NECA) was “specifically labeled mA3AR-HEK293 cells versus cells expressing other AR subtypes”. Moreover, at mA3AR [2] (read-out: Kd app, saturation, whole cells, 2 h, absence of sucrose), the Kd turned out to be 7.52 ± 0.49 nM. The Bmax at mA3AR [2] (saturation, whole cells, 2 h, absence of sucrose) is listed as 99,420±18,110 MESF/cell.
